Data set [1] deals with HepG2. As to the kind of experiment: Cytotoxicity against human HepG2 cells assessed as inhibition of cell growth upto 32 ug/ml. It counts as toxicity, cell-based. Particulars: dose < 32 µg/ml. In outline: (§1)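 MTT proliferation assay on HEK293 (normal embryonic kidney) or HepG2 (liver cancer) cells. Cells are seeded at 10000 cells/well and adhered at 37 °C, 5% CO₂. Compounds are tested at 64 to 1 µg/mL (143 to 4.6 µM) in triplicate, with a DMSO vehicle control. Incubation is 48 h, followed by MTT (1 mg/mL) for 3 h at 37 °C.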

Data set [2] in a line: Cytotoxicity against human HepG2 cells assessed as inhibition of cell growth at 64 ug/ml relative to control. In kind it is toxicity, cell-based. The note with it: at 64 µg/mL, read-out: Activity. In outline:
as §1

Data set [3] concerns Mycolicibacterium smegmatis. The data set can be described thus: Antibacterial activity against Mycobacterium smegmatis ATCC 607 assessed as inhibition of bacterial growth incubated for 2 days by CLSI protocol based broth microdilution method. It counts as functional. The note with it: ATCC 607, 48 h, time 2 day. In a few lines:
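CLSI broth microdilution in Middlebrook 7H9 with 10% ADC. Compounds are dissolved in DMSO at 4.0 mg/mL (stock) and serially diluted from 64 to 0.015 µg/mL. Inoculum is ~10⁵ CFU/mL, checked by plating on 7H11 agar. Rifampin and levofloxacin are positive controls; drug-free broth with DMSO is the negative control. Growth inhibition is read after 2 days at 37 °C as MIC.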

Data set [4] has as its system Staphylococcus epidermidis. The data set can be described thus: Antibacterial activity against clinical isolate methicillin resistant Staphylococcus epidermidis AB 735 assessed as inhibition of bacterial growth incubated for 22 to 24 hrs. In kind it is functional. Particulars: time 22-24 hrs.
Data set [5] relates to A549. As to the kind of experiment: Cytotoxicity against human A549 cells assessed as cell viability at 143 uM relative to control. Particulars: a549, 143 µM.
For a further data set, the system named is Enterococcus faecium. The data set can be described thus: Antibacterial activity against Enterococcus faecium ATCC 49624 assessed as inhibition of bacterial growth incubated for 22 to 24 hrs. It counts as functional. The note with it: time 22-24 hrs. In a few lines: (§2)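 Broth MIC referenced to an earlier protocol. Inocula come from mid-log cultures sub-cultured on soybean casein digest agar, adjusted to McFarland (~10⁸ CFU/mL), then diluted to ~10⁵ CFU/mL. Compounds and controls are serially diluted from 64 to 0.03 µg/mL. Tested in triplicate, read after 22–24 h at 37 °C. MIC is the lowest concentration with no visible growth.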

For a further data set, the system named is Moraxella catarrhalis. As to the kind of experiment: Antibacterial activity against Moraxella catarrhalis ATCC 25238 assessed as inhibition of bacterial growth incubated for 22 to 24 hrs. It counts as functional. The note with it: time 22-24 hrs. In outline:
as §2

Data set [6] is described as follows: Cytotoxicity against human A549 cells assessed as inhibition of cell growth at 64 ug/ml relative to control. It counts as toxicity, cell-based. The note with it: at 64 µg/mL, read-out: Activity. In outline: (§3)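 MTT proliferation assay. A549 cells are seeded at 10000 cells/well and allowed to adhere at 37 °C, 5% CO₂. Compounds are added at 64 to 1 µg/mL (143 to 4.6 µM) in triplicate, with a DMSO vehicle control. Incubation is 24 h, then MTT (1 mg/mL) is added for 3 h at 37 °C.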

In data set [7] the test system is Staphylococcus aureus. As to the kind of experiment: Antibacterial activity against methicillin sensitive Staphylococcus aureus ATCC 29213 assessed as inhibition of bacterial growth incubated for 22 to 24 hrs. Particulars: time 22-24 hrs. In kind it is functional. In outline: as §2
Data set [8] deals with Staphylococcus aureus. The data set can be described thus: Antibacterial activity against methicillin resistant Staphylococcus aureus ATCC 33591 assessed as inhibition of bacterial growth incubated for 22 to 24 hrs. It counts as functional. Particulars: time 22-24 hrs. In outline:
(§4)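 Broth microdilution MIC. Strains were subcultured on Soybean Casein Digest Agar, and inocula were taken from mid-log culture, adjusted to McFarland (~10⁸ CFU/mL), then diluted to ~10⁵ CFU/mL. Serial dilutions ran from 64 to 0.03 µg/mL. Plates were incubated 22–24 h at 37 °C, in triplicate. MIC was the lowest concentration with no visible growth.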

The next data set concerns Escherichia coli. The data set can be described thus: Antibacterial activity against clinical isolate Escherichia coli AB 117 assessed as inhibition of bacterial growth incubated for 22 to 24 hrs. It counts as functional. Particulars: time 22-24 hrs.
Data set [9] relates to Mycobacterium tuberculosis. The data set can be described thus: Antibacterial activity against Mycobacterium tuberculosis H37Rv ATCC 25618 assessed as inhibition of bacterial growth incubated for 2 days by CLSI protocol based broth microdilution method. The note with it: H37Rv ATCC 25618, 48 h, time 2 day. In kind it is functional.
In data set [10] the test system is HEK293. The data set can be described thus: Cytotoxicity against HEK293 cells assessed as inhibition of cell growth upto 64 ug/ml. The note with it: human, dose < 64 µg/ml. It counts as toxicity, cell-based.
A further data set has as its system Klebsiella pneumoniae. As to the kind of experiment: Antibacterial activity against clinical isolate Klebsiella pneumoniae AB 356 assessed as inhibition of bacterial growth incubated for 22 to 24 hrs. It counts as functional. Particulars: time 22-24 hrs.
Data set [11] deals with HepG2. As to the kind of experiment: Cytotoxicity against human HepG2 cells assessed as cell viability at 143 uM relative to control. Particulars: hepg2, 143 µM.
Data set [12] relates to HEK293. As to the kind of experiment: Cytotoxicity against HEK293 cells assessed as cell viability at 143 uM relative to control. The note with it: human, hek293, 143 µM.
Another data set concerns Acinetobacter baumannii. The data set can be described thus: Antibacterial activity against clinical isolate Acinetobacter baumannii BAA 747 assessed as inhibition of bacterial growth incubated for 22 to 24 hrs. In kind it is functional. Particulars: time 22-24 hrs.
The subject of the next data set is Enterococcus faecalis. As to the kind of experiment: Antibacterial activity against vancomycin resistant Enterococcus faecalis ATCC 700802 assessed as inhibition of bacterial growth incubated for 22 to 24 hrs. It counts as functional. The note with it: time 22-24 hrs. In a few lines:
as §4

The subject of data set [13] is A549. The data set can be described thus: Cytotoxicity against human A549 cells assessed as inhibition of cell growth upto 32 ug/ml. Particulars: dose < 32 µg/ml. In kind it is toxicity, cell-based. In outline:
as §3

Another data set relates to Pseudomonas aeruginosa. As to the kind of experiment: Antibacterial activity against clinical isolate Pseudomonas aeruginosa AB 645 assessed as inhibition of bacterial growth incubated for 22 to 24 hrs. It counts as functional. Particulars: time 22-24 hrs.

Converted amounts (≈) assume the structure as drawn.

As a reminder, the MIC is the lowest concentration that inhibits growth of the organism. By viability is commonly meant a read-out of living cells in per cent, often relative to untreated cells.

For `COc1cc(CN2CCN(S(=O)(=O)c3ccccc3F)CC2)nc2ccc(F)cc12`, the Activity entry with HepG2 [1], in the data set with HEK293 [10] and with A549 [13] was “Non-Toxic” each time. Besides, the inhibition at 64 ug/ml in data set [2] and in data set [6] was less than 12% each time. The MIC is 0.5 µg/mL (≈ 1.15 µM) in data set [3]; 16 µg/mL (≈ 36.9 µM) in data set [4]; 0.5 µg/mL (≈ 1.15 µM) in the data set with Enterococcus faecium; 0.03 µg/mL (≈ 0.0692 µM) in the data set on Moraxella catarrhalis; 0.5 µg/mL (≈ 1.15 µM) in the data set on Staphylococcus aureus [7]; 0.06 µg/mL (≈ 0.138 µM) with Staphylococcus aureus [8]. Moreover, the MIC with Escherichia coli was 16 µg/mL (≈ 36.9 µM); in data set [9], 1 µg/mL (≈ 2.31 µM); in the data set with Klebsiella pneumoniae, more than 64 µg/mL; in the data set with Acinetobacter baumannii, more than 64 µg/mL; in the data set with Enterococcus faecalis it was 2 µg/mL (≈ 4.61 µM); with Pseudomonas aeruginosa, more than 64 µg/mL. Further, the viability was determined as 88.6% in the data set on A549 [5], 91.8% with HepG2 [11] and 99.5% in the data set on HEK293 [12].

As to `COc1ccc2nc(CN3CCN(S(=O)(=O)c4ccccc4F)CC3)cc(OC)c2c1`, the Activity result in the data set on HepG2 [1], in the data set on HEK293 [10] and in the data set on A549 [13] was “Non-Toxic” throughout. Also, the inhibition at 64 ug/ml in [2] and in [6] was less than 12% each time. The MIC in data set [3] came to 0.031 µg/mL (≈ 0.0696 µM); in data set [4] it was 32 µg/mL (≈ 71.8 µM); with Enterococcus faecium, 2 µg/mL (≈ 4.49 µM); in the data set with Moraxella catarrhalis, 0.06 µg/mL (≈ 0.135 µM); with Staphylococcus aureus [7] it was 0.03 µg/mL (≈ 0.0673 µM); in the data set on Staphylococcus aureus [8], 8 µg/mL (≈ 18 µM). The MIC with Escherichia coli is 8 µg/mL (≈ 18 µM); in [9], 0.063 µg/mL (≈ 0.141 µM); in the data set on Klebsiella pneumoniae, more than 64 µg/mL; in the data set with Acinetobacter baumannii, more than 64 µg/mL; in the data set with Enterococcus faecalis it was 1 µg/mL (≈ 2.24 µM); with Pseudomonas aeruginosa, more than 64 µg/mL. In addition, the values for the viability in the data set on A549 [5], in the data set on HepG2 [11] and in the data set with HEK293 [12] were 91.1%, 97.7% and 100.8%, respectively.

The record behind these values is ChEMBL document CHEMBL5230166, “Novel quinoline-piperazine hybrids: the design, synthesis and evaluation of antibacterial and antituberculosis properties” (RSC Med Chem, 2023).
